Experimental data as given in ChEMBL document CHEMBL4706624, “Synthesis and evaluation of new quinazoline-benzimidazole hybrids as potent anti-microbial agents against multidrug resistant Staphylococcus aureus and Mycobacterium tuberculosis” (Eur J Med Chem, 2021).
Converted amounts (≈) assume the structure as drawn.

Columns and labels:
[1] = test system: Acinetobacter baumannii; test: Antibacterial activity against Acinetobacter baumannii BAA1605 measured after 16 to 18 hrs; format: functional; settings: time 16-18 hrs
Outline: (§1)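 Broth microdilution MIC. Strains grown on MHA; a single colony was grown overnight in CA-MHB at 37 °C with shaking for 18–24 h. Cultures were diluted by OD600 to ~10⁶ cfu/mL and exposed to compound at […]. Plates were incubated at 37 °C for 16-18 h. MIC = lowest concentration with no visible growth. Levofloxacin was the reference. Three independent runs, each in duplicate.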

[2] = Cytotoxicity against African green monkey Vero cells assessed as reduction in cell viability measured after 72 hrs by MTT assay; format: cell-based; settings: chlorocebus sabaeus
Outline: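 Vero cells (ATCC CCL-81), ~10³ cells/well, held 24 h at 37 °C in 5% CO₂. Compound at 100–5 mg/L for 72 h. MTT was added for 4 h, formazan dissolved in DMSO, OD read at 540 nm. CC50 = concentration giving 50% viability reduction. Doxorubicin was the positive control. Triplicate.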

[3] = test system: Mycobacteroides chelonae; test: Antimycobacterial activity against Mycobacterium chelonae ATCC 35752 by broth microdilution method; format: functional
Outline: (§2)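 Broth microdilution MIC in Middlebrook 7H9 with 10% ADC-Tween-80 (BSA, dextrose, 0.2% glycerol, 0.05% Tween-80). Inoculum ~10⁶ cfu/mL set by OD600. Compounds were twofold serially diluted, 0.0064–0.00005 g/100 mL (DMSO stocks). Presto blue resazurin dye was used as read-out. MIC = lowest concentration inhibiting visible growth. Triplicate runs, each in duplicate.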

[4] = test system: Pseudomonas aeruginosa; test: Antibacterial activity against Pseudomonas aeruginosa ATCC 27853 measured after 16 to 18 hrs; format: functional; settings: time 16-18 hrs; outline: as §1
[5] = test system: Staphylococcus aureus; test: Antibacterial activity against Staphylococcus aureus ATCC 29213 measured after 16 to 18 hrs; format: functional; settings: time 16-18 hrs; outline: as §1
[6] = test system: Mycobacterium tuberculosis; test: Antitubercular activity against Mycobacterium tuberculosis H37Rv ATCC 27294 measured after 7 days by broth microdilution method; format: functional; settings: H37Rv ATCC 27294, 168 h, time 7 day
Outline: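 H37Rv in Middlebrook 7H9 with 10% ADC, 0.2% glycerol, 0.05% Tween-80. Inoculum ~10⁶ cfu/mL set by OD600. Twofold serial dilutions, 0.0064–0.00005 g/100 mL. Incubated at 37 °C for 7 days, then Presto blue resazurin read-out. MIC = lowest concentration inhibiting visible growth. Triplicate runs, each in duplicate.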

[7] = test system: Mycobacteroides abscessus; test: Antimycobacterial activity against Mycobacterium abscessus ATCC 19977 by broth microdilution method; format: functional; outline: as §2
[8] = test system: Mycolicibacterium fortuitum; test: Antimycobacterial activity against Mycobacterium fortuitum ATCC 6841 by broth microdilution method; format: functional; outline: as §2
[9] = test system: Escherichia coli; test: Antibacterial activity against Escherichia coli ATCC 25922 measured after 16 to 18 hrs; format: functional; settings: time 16-18 hrs; outline: as §1
[10] = test system: Klebsiella pneumoniae; test: Antibacterial activity against Klebsiella pneumoniae BAA-1705 measured after 16 to 18 hrs; format: functional; settings: ATCC BAA-1705, time 16-18 hrs; outline: as §1
[11] = Selectivity index, ratio of CC50 for cytotoxicity against African green monkey Vero cells to MIC for antibacterial activity against Staphylococcus aureus ATCC 29213; format: toxicity, cell-based; settings: read-out: Selectivity Index
Outline: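 SI = Vero CC50 (MTT, 72 h) divided by MIC against S. aureus ATCC 29213 (CA-MHB broth microdilution, 16-18 h, 37 °C).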

[12] = test system: Staphylococcus aureus; test: Antibacterial activity against methicillin-resistant Staphylococcus aureus NR10192 measured after 16 to 18 hrs; format: functional; settings: time 16-18 hrs; outline: as §1
[13] = test system: Staphylococcus aureus; test: Antibacterial activity against methicillin-resistant Staphylococcus aureus NR10129 measured after 16 to 18 hrs; format: functional; settings: time 16-18 hrs; outline: as §1
[14] = test system: Staphylococcus aureus; test: Antibacterial activity against methicillin-resistant Staphylococcus aureus NR10194 measured after 16 to 18 hrs; format: functional; settings: time 16-18 hrs; outline: as §1
[15] = test system: Staphylococcus aureus; test: Antibacterial activity against methicillin-resistant Staphylococcus aureus NR10186 measured after 16 to 18 hrs; format: functional; settings: time 16-18 hrs; outline: as §1
[16] = test system: Staphylococcus aureus; test: Antibacterial activity against methicillin-sensitive Staphylococcus aureus ATCC 29213 measured after 16 to 18 hrs; format: functional; settings: time 16-18 hrs; outline: as §1
[17] = test system: Staphylococcus aureus; test: Antibacterial activity against vancomycin-resistant Staphylococcus aureus VRS12 measured after 16 to 18 hrs; format: functional; settings: time 16-18 hrs; outline: as §1
[18] = test system: Staphylococcus aureus; test: Antibacterial activity against vancomycin-resistant Staphylococcus aureus VRS4 measured after 16 to 18 hrs; format: functional; settings: time 16-18 hrs; outline: as §1
[19] = test system: Staphylococcus aureus; test: Antibacterial activity against methicillin-resistant Staphylococcus aureus NR100 measured after 16 to 18 hrs; format: functional; settings: time 16-18 hrs; outline: as §1
[20] = test system: Staphylococcus aureus; test: Antibacterial activity against methicillin-resistant Staphylococcus aureus NR10191 measured after 16 to 18 hrs; format: functional; settings: time 16-18 hrs; outline: as §1
[21] = test system: Staphylococcus aureus; test: Antibacterial activity against methicillin-resistant Staphylococcus aureus NR10193 measured after 16 to 18 hrs; format: functional; settings: time 16-18 hrs; outline: as §1
[22] = test system: Staphylococcus aureus; test: Antibacterial activity against vancomycin-resistant Staphylococcus aureus VRS1 measured after 16 to 18 hrs; format: functional; settings: time 16-18 hrs; outline: as §1
[23] = test system: Staphylococcus aureus; test: Antibacterial activity against methicillin-resistant Staphylococcus aureus NR10198 measured after 16 to 18 hrs; format: functional; settings: time 16-18 hrs; outline: as §1
[24] = test system: Staphylococcus aureus; test: Antibacterial activity against methicillin-resistant Staphylococcus aureus NR119 measured after 16 to 18 hrs; format: functional; settings: time 16-18 hrs; outline: as §1

| SMILES | MIC [1] [mg/L] | MIC [3] [mg/L] | MIC [4] [mg/L] | MIC [5] [mg/L] | MIC [6] [mg/L] | MIC [7] [mg/L] | MIC [8] [mg/L] | MIC [9] [mg/L] | MIC [10] [mg/L] | further results |
| --- | --- | --- | --- | --- | --- | --- | --- | --- | --- | --- |
| Fc1ccc2[nH]c(-c3ccc(Nc4nc(-c5ccccc5)nc5ccccc45)cc3)nc2c1 | > 64 | 32 (≈ 74.2 µM) | > 64 | 4 (≈ 9.27 µM) | > 64 | > 64 | > 64 | > 64 | > 64 | CC50 at 72 h [2]: 40 mg/L (≈ 92.7 µM); selectivity ratio [11]: 10 |
| O=[N+]([O-])c1ccc2[nH]c(-c3ccc(Nc4nc(-c5ccccc5)nc5ccccc45)cc3)nc2c1 | > 64 | > 64 | > 64 | > 64 | 8 (≈ 17.4 µM) | > 64 | > 64 | > 64 | > 64 | CC50 at 72 h [2]: 100 mg/L (≈ 218 µM); selectivity ratio [11]: 12.5 |
| CCCCCCCCCC(=O)N[C@@H](Cc1c[nH]c2ccccc12)C(=O)N[C@H](CC(N)=O)C(=O)N[C@@H](CC(=O)O)C(=O)N[C@@H]1C(=O)NCC(=O)N[C@@H](CCCN)C(=O)N[C@@H](CC(=O)O)C(=O)N[C@H](C)C(=O)N[C@@H](CC(=O)O)C(=O)NCC(=O)N[C@H](CO)C(=O)N[C@@H]([C@H](C)CC(=O)O)C(=O)N[C@@H](CC(=O)c2ccccc2N)C(=O)O[C@@H]1C |  |  |  |  |  |  |  |  |  | MIC [12]: 1 mg/L (≈ 0.617 µM); MIC [13]: 0.5 mg/L (≈ 0.309 µM); MIC [14]: 0.5 mg/L (≈ 0.309 µM); MIC [15]: 0.5 mg/L (≈ 0.309 µM); MIC [16]: 1 mg/L (≈ 0.617 µM); MIC [17]: 0.5 mg/L (≈ 0.309 µM); MIC [18]: 0.5 mg/L (≈ 0.309 µM); MIC [19]: 1 mg/L (≈ 0.617 µM); MIC [20]: 1 mg/L (≈ 0.617 µM); MIC [21]: 1 mg/L (≈ 0.617 µM); MIC [22]: 1 mg/L (≈ 0.617 µM); MIC [23]: 0.5 mg/L (≈ 0.309 µM); MIC [24]: 1 mg/L (≈ 0.617 µM) |
| Brc1ccc2[nH]c(-c3ccc(Nc4nc(-c5ccccc5)nc5ccccc45)cc3)nc2c1 | > 64 |  | > 64 | > 64 |  |  |  | > 64 | > 64 |  |
| NNC(=O)c1ccncc1 [ISONIAZID] |  |  |  |  | 0.03 (≈ 0.219 µM) |  |  |  |  |  |
| O=C(Nc1ccc2nc(C(F)(F)F)[nH]c2c1)c1ccc(Nc2nc(-c3ccccc3)nc3ccccc23)cc1 | > 64 | > 64 | > 64 | 32 (≈ 61 µM) | 64 (≈ 122 µM) | > 64 | > 64 | > 64 | > 64 |  |
| COc1ccc(-c2nc(Nc3ccc(-c4nc5cc(Cl)ccc5[nH]4)cc3)c3ccccc3n2)cc1OC | > 64 | > 64 | > 64 | 16 (≈ 31.5 µM) | 32 (≈ 63 µM) | > 64 | > 64 | > 64 | > 64 | CC50 at 72 h [2]: > 100 mg/L; selectivity ratio [11]: > 6.25 |
| CC[C@@H](CO)NCCN[C@@H](CC)CO [ETHAMBUTOL] |  |  |  |  | 1 (≈ 4.89 µM) |  |  |  |  |  |
| O=C(Nc1ccc2nc(-c3ccc4ccccc4c3)[nH]c2c1)c1ccc(Nc2nc(-c3ccccc3)nc3ccccc23)cc1 | > 64 | > 64 | > 64 | > 64 | 64 (≈ 110 µM) | > 64 | > 64 | > 64 | > 64 |  |
| O=C(Nc1ccc(Nc2nc(-c3ccccc3)nc3ccccc23)cc1)c1cc(Br)ccc1Cl |  |  |  |  | 4 (≈ 7.55 µM) |  |  |  |  |  |
| FC(F)(F)c1nc2ccc(Nc3nc(-c4cccs4)nc4ccccc34)cc2[nH]1 | > 64 | > 64 | > 64 | 64 (≈ 156 µM) | 64 (≈ 156 µM) | > 64 | > 64 | > 64 | > 64 |  |
